B1: tRNA (parent)
chain: GUUCCGUUGGCGUAAUGGUAACGCGUCUCCCUCCUAAGGAGAAGACUGCGGGUUCGAGUCCCGUACGGAACG

Variants at the floor of the assay were thinned out.

Variants of B1 are the subject of the series. The experiment in a line: yeast fitness relative to wild type (ratio to wild type); higher = fitter; tRNA-Arg(CCU), competitive growth, 37 C, YPD. The method, boiled down: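 Amplicons of the tRNA-Arg(CCU) gene were sequenced, 100-nucleotide paired-end, from the start population and from each end population of a pooled yeast competition. The competition, in six parallel replicates, lasted 24 hours in YPD at 37°C. Fitness relative to wild type was calculated from changes in genotype frequencies. Genotypes had to have ≥ 100 starting reads, and estimates < 0.5 were set to 0.5.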
With U2A C5A C46U G50C, the yeast fitness is ≤ 0.5.
Under U2A A21C C29U G51A stands 0.574; under U2A C5U A15G C34U G41C C55A, ≤ 0.5; under U2A G6A C11G C49U G58C A69U, ≤ 0.5.
Take U2A G18A G23C A45U: the yeast fitness was determined as 0.573.
Under U2A C5G C24U C30G C49U stands ≤ 0.5.
Under U2A A45C stands 0.933; under U2A A21G G44C U59G C61U, ≤ 0.5; under U2A C11G A21G A65G, ≤ 0.5.
With U2A C46G C61U, the yeast fitness was 0.804.
For U2A C61U G67C, the yeast fitness is ≤ 0.5.
As for U2A A37G, the yeast fitness was found to be 0.659.
Under U2A C46A G51C stands 0.599; under U2A C34G G58C C66U, ≤ 0.5; under U2A C31G A65U G67C, ≤ 0.5.
Consider U2A G44A C46U, for which the yeast fitness was found to be 0.621.
With U2A C5G A14G C30G C46U the figure was ≤ 0.5.
Under U2A C5A C29U C62U A70U stands ≤ 0.5; under U2A G6A C11G C49U G58C G68U, ≤ 0.5.
In the case of U2A C31A A69U, the yeast fitness is 0.604.
With U2A G12C C29U G51A G56A A57G G63C the figure was ≤ 0.5.
With U2A G44C C46A G56C the figure was ≤ 0.5; with U2A C24A C30U, ≤ 0.5; with U2A C29U, 0.884.
Under U2A A45C A70C stands 0.758; under U2A C5G C66U, 0.657; under U2A G12C C29U C33G, ≤ 0.5.
U2A C24A A45G: the yeast fitness worked out at 0.568.
Under U2A C31G G39C C49U C60G stands ≤ 0.5.
With U2A A45C C55A the figure was ≤ 0.5.
U2A C34U: the yeast fitness amounted to 0.743.
With U2A C4U G25C C49U C61U, the yeast fitness is 0.581.
With U2A C27G A36G the figure was ≤ 0.5.
Regarding U2A G39A G48C, the yeast fitness is ≤ 0.5.
With U2A G12A the figure was 0.886; with U2A G12U C55U, ≤ 0.5; with U2A G9C G17A, ≤ 0.5.
Under U2A C30U C46A U54A A57G stands ≤ 0.5.
Under U2A C5G C24U C30G C49G C61G stands ≤ 0.5; under U2A C11G C30A A57G, ≤ 0.5.
As for U2A G9A U13A C24A A45C, the yeast fitness was found to be 0.536.
Under U2A C11G G17A A20U C33G G38C stands ≤ 0.5.
Regarding U2A C33A C55G A69C, the yeast fitness is ≤ 0.5.
Regarding U2A C49U A57U, the yeast fitness was ≤ 0.5.
Under U2A C60G G63C stands ≤ 0.5; under U2A G6A A36C, 0.666.
Regarding U2A G25C A36U, the yeast fitness was ≤ 0.5.
With U2A C11G C61A the figure was ≤ 0.5; with U2A C5G U8A G44A G48A G50C, ≤ 0.5.
Under U2A C5A G9C U16C G25C A65C stands ≤ 0.5; under U2A A21G A36U, 0.624.
With U2A A21C C24A C33A G48C the figure was ≤ 0.5; with U2A G9A U13A U35G A70C, ≤ 0.5; with U2A G6A U16C C24U G38C A65C, ≤ 0.5.
As for U2A A36G C49A, the yeast fitness was ≤ 0.5.
With U2A A21G C29U A40U A69U the figure was 0.59; with U2A A37G C55U, ≤ 0.5.
For the variant U2A C22A A65U, the yeast fitness is ≤ 0.5.
Under U2A C22A A65C stands ≤ 0.5; under U2A C5U G48A, 0.611; under U2A A21G C29G C49A G67A, ≤ 0.5.
With U2A G48C A65C the figure was 0.593.
Under U2A G17C C46U stands ≤ 0.5; under U2A G6A C11U C31G G51A G67A, ≤ 0.5; under U2A C4G G56A G58A A65C, ≤ 0.5.
As for U2A C30G U53C A57U C60U, the yeast fitness was ≤ 0.5.
For U2A C4G G38C A45U G50C G52A, the yeast fitness was 0.849.
With U2A C33A C55A G63A the figure was 0.513; with U2A C66A, 0.704; with U2A C33A C34U G56A A69C, ≤ 0.5.
With U2A C29A A45U, the yeast fitness was 0.542.
With U2A C30U A42G C60G C62G A65G the figure was 0.595; with U2A C24G U32A G58C G63C, ≤ 0.5; with U2A C4U U8G C55G G68A, ≤ 0.5.
Under U2A G9C stands 0.716; under U2A G9A U13A C24A A45C U64A, 0.537.
Under U2A G6C U16C C24U A36G stands ≤ 0.5.
For U2A A37C A57C C60U, the yeast fitness was ≤ 0.5.
With U2A G6C U7C C30A G44A C66A the figure was 0.576.
With U2A A57U C61U C66G the figure was ≤ 0.5; with U2A C11G C49A C60U G68C, 0.608.
With U2A C4G G9A G44A U54C the figure was ≤ 0.5.
U2A A21G G41A A43G: the yeast fitness was ≤ 0.5.
As to U2A G12C G23C, the yeast fitness is ≤ 0.5.
Under U2A C5A stands 0.611.
Take U2A C4G C34U: the yeast fitness is ≤ 0.5.
Under U2A C4A C46G G52A A70U stands ≤ 0.5.
With U2A G18A G44C the figure was ≤ 0.5.
With U2A C46A A70C the figure was 0.705; with U2A G6A C11G A42U A65G C66G G68A, ≤ 0.5; with U2A A36C, 0.518.
For U2A A36U, the yeast fitness is 0.596.
With U2A C27U C29U C62U the figure was ≤ 0.5; with U2A G9A C11U A40U A42C A45G G50C C61U C66U, ≤ 0.5; with U2A G9A U19A A20U, 0.622.
With U2A C4G U8A G12A G48A A69C the figure was 0.544; with U2A C4A C22A C55U, ≤ 0.5; with U2A C11G G17A A20U C33G G38C A70G, ≤ 0.5.
With U2A C31A G48A the figure was 0.619.
Turning to U2A G10A C49A U53C C62G, the yeast fitness was ≤ 0.5.
With U2A C24U C30U C34U G52A C61A the figure was ≤ 0.5; with U2A G25A A69G, 0.576.
Under U2A C4G A42G A45U C66U stands ≤ 0.5; under U2A C11G U54C C61G, ≤ 0.5.
U2A C5G C31U C66U: the yeast fitness was ≤ 0.5.
With U2A A45U C62G the figure was ≤ 0.5; with U2A G12U G23A A36G G39A, 0.584.
Under U2A C22U A40C stands 0.631.
On to U2A G18A C24A U28A U32C C60A, for which the yeast fitness is ≤ 0.5.
Consider U2A C29A C30U C46U G58C, for which the yeast fitness is ≤ 0.5.
With U2A C11G U47A the figure was ≤ 0.5; with U2A G38C A69U, ≤ 0.5.
With U2A A65G the figure was 0.938.
With U2A A65U, the yeast fitness amounted to 0.812.
With U2A C24G G25A C61G G67C G68A the figure was ≤ 0.5; with U2A G39C, 0.75.
Under U2A A40U G48A stands 0.681.
Under U2A C31G U32G stands 0.526; under U2A C31G C60G U64G, 0.532.
With U2A C5G A14U U19A G23C C29A C66A, the yeast fitness is ≤ 0.5.
Under U2A G17C C46G C66A A70C stands 0.605; under U2A C30G A37U U53A C55U A57U, 0.574; under U2A C5A C11U C27G C60A, ≤ 0.5.
With U2A C22U A43U the figure was 0.533; with U2A G12A A20G U26C C31G C33U A42U, ≤ 0.5; with U2A G9C U16G C24U G68C, ≤ 0.5.
With U2A C5U A21U C30G A70U the figure was ≤ 0.5.
Take U2A G12A C30A A43U C60A G67A: the yeast fitness was ≤ 0.5.
Under U2A G23A C29G A40C C55G stands ≤ 0.5.
Take U2A C5U U47A G52A: the yeast fitness was ≤ 0.5.
With U2A C11G G25A A40U C49A C55U the figure was ≤ 0.5; with U2A C11G C27G U54A C66U, ≤ 0.5; with U2A C4A G18C U47A C55U, 0.793.
With U2A G9C A14C C34U A65U, the yeast fitness is ≤ 0.5.
Under U2A C5G C11G U19C A20G stands ≤ 0.5; under U2A G10A U26A C66U, ≤ 0.5.
Under U2A G6A A40U C46A stands 0.596; under U2A G6A C11G C49U G58C, ≤ 0.5; under U2A G17C C49U, 0.571.
As to U2A C27G A37C C55U C62G C66G, the yeast fitness is ≤ 0.5.
Under U2A A70C stands 1; under U2A A20U C34A C61U A65U, ≤ 0.5.
As to U2A C22G G25C C61G, the yeast fitness was 0.703.
With U2A C22G G25C C61U the figure was ≤ 0.5; with U2A G9A C33U G38C A40U A42C, ≤ 0.5; with U2A C66U A70C, 0.641.
With U2A G23A C29G A45U C60G C61U A69G the figure was ≤ 0.5.
As to U2A C27A C60U A69G, the yeast fitness came out at 0.514.
With U2A G25C G38C C61U A70G the figure was ≤ 0.5; with U2A C5A C33U A57G C66G, ≤ 0.5; with U2A C11U G23C C27A G50U, ≤ 0.5.
In the case of U2A C24G A42U, the yeast fitness is 0.812.
With U2A A42G the figure was 0.74.
Under U2A A42U stands 0.864; under U2A A42C, 0.818; under U2A C11U A14U U19G, ≤ 0.5.
Under U2A C27G C31U stands 0.539; under U2A C60G A70C, 0.532.
On to U2A C60G A70U, for which the yeast fitness is ≤ 0.5.
With U2A C5A G50A the figure was ≤ 0.5.
With U2A C5A U64C the figure was 0.595; with U2A A20G C29A A45U, 0.538.
As for U2A G48A C60U A69U, the yeast fitness was ≤ 0.5.
In the case of U2A A21U A42G, the yeast fitness is ≤ 0.5.
Under U2A G9A G48C G50A stands ≤ 0.5.
Under U2A A21G C29U A40U G63A A69U stands ≤ 0.5.
U2A C24G U32A U54C G56A: the yeast fitness is ≤ 0.5.

The values are drawn from the RNAGym collection of RNA variant scans (doi:10.1126/science.aae0568).
